Columns and labels:
Cytochrome P450 2C9 = Cytochrome P450 2C9 (Homo sapiens, UniProt P11712); test: Inhibition of human cytochrome P450 2C9; format: ADME
Method in brief: (§1)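 Human liver microsomes with isoform marker reactions near substrate Km: diclofenac 4'-hydroxylation (2C9), dextromethorphan […] (2D6), midazolam 1'-hydroxylation (3A4); metabolite formation by LC-MS/MS; IC50 reported.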

Cytochrome P450 3A4 = Cytochrome P450 3A4 (Homo sapiens, UniProt P08684); test: Inhibition of human cytochrome P450 3A4; format: ADME; method in brief: as §1
Cytochrome P450 2D6 = Cytochrome P450 2D6 (Homo sapiens, UniProt P10635); test: Inhibition of human cytochrome P450 2D6; format: ADME; method in brief: as §1
[1] = molecular target: T1, Endothelin receptor type B (Homo sapiens, UniProt P24530); test: Antagonist activity towards human recombinant Endothelin B receptor expressed in chinese hamster ovary (CHO) cells determined using [125I]ET1 as radioligand; format: functional, cell-based
T1 sequence (P24530 whole entry): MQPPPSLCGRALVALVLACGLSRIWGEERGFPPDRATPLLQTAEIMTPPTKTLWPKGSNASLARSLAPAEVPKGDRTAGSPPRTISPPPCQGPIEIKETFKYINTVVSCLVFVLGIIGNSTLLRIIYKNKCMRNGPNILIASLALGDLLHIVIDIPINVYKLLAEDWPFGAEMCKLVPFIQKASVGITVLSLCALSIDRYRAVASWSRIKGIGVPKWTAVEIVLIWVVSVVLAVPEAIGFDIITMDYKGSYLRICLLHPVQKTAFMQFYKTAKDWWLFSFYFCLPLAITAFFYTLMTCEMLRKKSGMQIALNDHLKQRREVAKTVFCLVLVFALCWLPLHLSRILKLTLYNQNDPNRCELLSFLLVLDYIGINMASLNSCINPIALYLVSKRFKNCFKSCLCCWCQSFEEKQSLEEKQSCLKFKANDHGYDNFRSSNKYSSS

[2] = Log D value was evaluated; format: physicochemical; details: octanol/water, pH 7.4; read-out: Log D7.4
Method in brief: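 Shake-flask partition, n-octanol versus aqueous phase buffered to pH 7.4 (67 mM KH2PO4/67 mM Na2HPO4), volume ratio 1:9; both phases assayed by HPLC.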

Endothelin-1 receptor = molecular target: T2, Endothelin-1 receptor (Homo sapiens, UniProt P25101); test: Antagonist activity towards human recombinant Endothelin A receptor expressed in chinese hamster ovary (CHO) cells determined using [125I]ET1 as radioligand; format: functional, cell-based
T2 sequence (P25101 whole entry): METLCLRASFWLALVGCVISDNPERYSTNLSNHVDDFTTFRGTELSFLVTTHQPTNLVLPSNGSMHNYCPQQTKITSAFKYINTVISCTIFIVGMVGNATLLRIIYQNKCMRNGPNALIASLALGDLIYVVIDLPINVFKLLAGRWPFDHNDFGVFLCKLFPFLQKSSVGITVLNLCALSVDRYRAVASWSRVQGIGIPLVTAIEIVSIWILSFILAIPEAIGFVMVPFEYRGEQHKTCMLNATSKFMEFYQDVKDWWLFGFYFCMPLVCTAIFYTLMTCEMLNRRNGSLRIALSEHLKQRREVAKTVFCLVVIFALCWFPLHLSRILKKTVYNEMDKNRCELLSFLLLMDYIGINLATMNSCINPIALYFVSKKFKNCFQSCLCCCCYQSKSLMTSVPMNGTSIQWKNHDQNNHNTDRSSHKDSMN

Rattus norvegicus [3] = species: Rattus norvegicus; test: Maximum effect on reduction of mean arterial blood pressure was determined in rats; format: functional
Method in brief: (§2)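 Single oral dose of 30 mg/kg suspended in 10% arabic gum to hypertensive Dahl salt-sensitive rats carrying telemetry for arterial pressure and heart rate; area between pre- and post-treatment pressure curves calculated; fall in mean arterial pressure and duration of action also taken from recordings.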

Endothelin receptor [4] = molecular target: T3, Endothelin receptor (Rattus norvegicus, UniProt P26684+P21451); test: Inhibitory potency at native endothelin A and B receptors by inhibiting sarafotoxin Sf6 contractions of rat tracheal rings; format: functional
T3 sequence (P26684 whole entry): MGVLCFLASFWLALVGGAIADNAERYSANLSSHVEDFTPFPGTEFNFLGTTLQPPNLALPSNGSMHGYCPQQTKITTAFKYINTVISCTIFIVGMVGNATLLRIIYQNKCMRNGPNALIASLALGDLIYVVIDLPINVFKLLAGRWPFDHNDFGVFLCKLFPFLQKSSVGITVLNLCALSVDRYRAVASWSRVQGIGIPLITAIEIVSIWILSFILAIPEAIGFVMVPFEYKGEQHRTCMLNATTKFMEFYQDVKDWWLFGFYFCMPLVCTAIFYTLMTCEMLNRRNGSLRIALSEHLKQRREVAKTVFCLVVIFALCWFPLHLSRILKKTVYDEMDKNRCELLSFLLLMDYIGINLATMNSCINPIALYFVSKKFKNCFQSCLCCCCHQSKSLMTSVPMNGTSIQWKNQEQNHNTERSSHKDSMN
T3 sequence (P21451 whole entry): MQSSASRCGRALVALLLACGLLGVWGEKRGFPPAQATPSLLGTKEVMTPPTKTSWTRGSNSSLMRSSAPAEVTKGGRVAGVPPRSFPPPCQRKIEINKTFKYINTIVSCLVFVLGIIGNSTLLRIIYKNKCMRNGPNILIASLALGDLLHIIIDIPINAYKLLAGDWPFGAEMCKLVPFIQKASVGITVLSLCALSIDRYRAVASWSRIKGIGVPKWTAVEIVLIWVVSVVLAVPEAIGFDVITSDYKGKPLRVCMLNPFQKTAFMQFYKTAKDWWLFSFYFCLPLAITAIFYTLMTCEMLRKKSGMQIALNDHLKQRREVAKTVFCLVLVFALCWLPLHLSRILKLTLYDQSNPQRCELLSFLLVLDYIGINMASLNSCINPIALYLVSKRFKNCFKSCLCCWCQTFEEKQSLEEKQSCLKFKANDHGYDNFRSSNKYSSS

Rattus norvegicus [5] = test: In vivo area between curve (ABC) as calculated from the blood pressure recordings before and after administration of 30 mg/kg to hypertensive Dahl salt sensitive rats; number of rats=10; format: functional; method in brief: as §2
Rattus norvegicus [6] = species: Rattus norvegicus; test: Duration of action of compound for reducing the blood pressure of rats was determined; format: functional; method in brief: as §2
Endothelin receptor [7] = molecular target: T3, Endothelin receptor; test: Inhibitory potency at native endothelin A and endothelin B receptors by inhibiting endothelin-1 contractions of rat aortic rings; format: functional
Rattus norvegicus [8] = test: In vivo area between curve (ABC) as calculated from the blood pressure recordings before and after administration of 30 mg/kg to hypertensive Dahl salt sensitive rats; number of rats=12; format: functional; method in brief: as §2
Rattus norvegicus [9] = test: In vivo area between curve (ABC) as calculated from the blood pressure recordings before and after administration of 30 mg/kg to hypertensive Dahl salt sensitive rats; number of rats=14; format: functional; method in brief: as §2
Rattus norvegicus [10] = test: In vivo area between curve (ABC) as calculated from the blood pressure recordings before and after administration of 30 mg/kg to hypertensive Dahl salt sensitive rats; number of rats=6; format: functional; method in brief: as §2
Rattus norvegicus [11] = test: In vivo area between curve (ABC) as calculated from the blood pressure recordings before and after administration of 30 mg/kg to hypertensive Dahl salt sensitive rats; number of rats=15; format: functional; method in brief: as §2

Cytochrome P450 2C9, sequence (P11712 whole entry, canonical isoform): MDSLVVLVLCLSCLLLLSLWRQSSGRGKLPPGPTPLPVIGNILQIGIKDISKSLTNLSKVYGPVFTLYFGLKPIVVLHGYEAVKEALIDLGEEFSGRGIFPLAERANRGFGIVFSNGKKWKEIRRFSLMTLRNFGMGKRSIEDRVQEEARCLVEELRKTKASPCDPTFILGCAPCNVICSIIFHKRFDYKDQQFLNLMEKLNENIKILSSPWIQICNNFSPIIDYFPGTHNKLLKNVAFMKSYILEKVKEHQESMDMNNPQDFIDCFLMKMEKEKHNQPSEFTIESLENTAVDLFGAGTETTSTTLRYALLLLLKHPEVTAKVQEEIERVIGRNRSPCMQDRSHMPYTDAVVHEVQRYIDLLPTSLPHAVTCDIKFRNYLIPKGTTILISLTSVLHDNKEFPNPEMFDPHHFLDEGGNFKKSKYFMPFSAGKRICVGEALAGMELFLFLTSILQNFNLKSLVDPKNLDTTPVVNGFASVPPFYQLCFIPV
Cytochrome P450 2D6, sequence (P10635 whole entry): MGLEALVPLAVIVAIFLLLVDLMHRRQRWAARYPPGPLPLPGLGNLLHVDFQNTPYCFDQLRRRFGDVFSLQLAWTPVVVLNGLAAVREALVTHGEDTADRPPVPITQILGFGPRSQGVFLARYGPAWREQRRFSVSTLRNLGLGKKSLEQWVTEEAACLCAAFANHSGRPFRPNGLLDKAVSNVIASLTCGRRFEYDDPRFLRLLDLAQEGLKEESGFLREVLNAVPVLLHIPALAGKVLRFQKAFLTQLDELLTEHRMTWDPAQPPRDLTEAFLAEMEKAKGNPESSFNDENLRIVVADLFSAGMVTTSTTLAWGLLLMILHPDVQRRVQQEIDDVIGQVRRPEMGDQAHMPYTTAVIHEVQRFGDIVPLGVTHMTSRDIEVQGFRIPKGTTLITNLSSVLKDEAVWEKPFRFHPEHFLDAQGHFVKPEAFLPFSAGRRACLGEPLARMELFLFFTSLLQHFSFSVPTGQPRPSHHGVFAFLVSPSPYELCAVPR
Cytochrome P450 3A4, sequence (P08684 whole entry): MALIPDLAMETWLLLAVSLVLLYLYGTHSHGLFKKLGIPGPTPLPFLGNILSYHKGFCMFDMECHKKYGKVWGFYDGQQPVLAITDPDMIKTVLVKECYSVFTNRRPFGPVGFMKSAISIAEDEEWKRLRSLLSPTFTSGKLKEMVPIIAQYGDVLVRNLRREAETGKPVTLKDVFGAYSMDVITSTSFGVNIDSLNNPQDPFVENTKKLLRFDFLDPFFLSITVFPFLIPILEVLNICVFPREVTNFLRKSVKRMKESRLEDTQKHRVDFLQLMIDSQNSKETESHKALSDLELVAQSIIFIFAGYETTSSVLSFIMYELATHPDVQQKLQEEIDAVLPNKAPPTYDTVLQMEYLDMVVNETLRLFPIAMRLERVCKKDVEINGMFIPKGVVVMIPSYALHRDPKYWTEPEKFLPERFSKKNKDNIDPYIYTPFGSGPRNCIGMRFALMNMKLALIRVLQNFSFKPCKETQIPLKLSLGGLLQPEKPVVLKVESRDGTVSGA

| Structure (SMILES) | IC50 (Cytochrome P450 2C9) | IC50 (Cytochrome P450 3A4) | IC50 (Cytochrome P450 2D6) | IC50 [1] | logD [2] | IC50 (Endothelin-1 receptor) | Max effect (Rattus norvegicus [3]) | pA2 (Endothelin receptor [4]) | ABC (Rattus norvegicus [5]) | Duration of action (Rattus norvegicus [6]) | pA2 (Endothelin receptor [7]) | ABC (Rattus norvegicus [8]) | ABC (Rattus norvegicus [9]) | ABC (Rattus norvegicus [10]) | ABC (Rattus norvegicus [11]) |
| --- | --- | --- | --- | --- | --- | --- | --- | --- | --- | --- | --- | --- | --- | --- | --- |
| Cc1cc(C)nc(O[C@H](C(=O)O)[C@@]2(c3ccccc3)NCC(=O)N(C)c3ccccc32)n1 (racemic) | > 50 µM | > 50 µM | > 50 µM | 184 nM | -2 | 12.3 nM | – | – | – | – | – | – | – | – | – |
| Cc1cc(C)nc(O[C@H](C(=O)O)[C@@]2(c3ccccc3)NCC(=O)N(Cc3c(F)cc(F)cc3F)c3ccccc32)n1 (racemic) | > 50 µM | 41 µM | > 50 µM | 83.6 nM | 0.4 | 2.5 nM | -21 mmHg | 6.18 | 674 mmHg·h | 54 h | 8.18 | – | – | – | – |
| CCCCc1cccc([C@]2([C@H](Oc3nc(C)cc(C)n3)C(=O)O)NCC(=O)N(Cc3c(C)cc(C)cc3C)c3ccccc32)c1 (racemic) | – | – | – | 13.6 nM | – | 18.3 nM | -21 mmHg | 7.44 | – | 24 h | 7.83 | 285 mmHg·h | – | – | – |
| Cc1cc(C)cc(O[C@H](C(=O)O)[C@@]2(c3ccccc3)NCC(=O)N(Cc3c(F)cccc3Cl)c3ccccc32)c1 (racemic) | – | – | – | 184 nM | – | 18.9 nM | -13 mmHg | 6.89 | – | 30 h | 6.59 | 267 mmHg·h | – | – | – |
| Cc1cc(C)cc(O[C@H](C(=O)O)[C@@]2(c3ccccc3)NCC(=O)N(Cc3c(F)cc(F)cc3F)c3ccccc32)c1 (racemic) | 15 µM | 14 µM | > 50 µM | 565 nM | 2.1 | 17.2 nM | -28 mmHg | 7.02 | – | 32 h | 8.27 | – | 483 mmHg·h | – | – |
| CCCCc1cccc([C@]2([C@H](Oc3nc(C)cc(C)n3)C(=O)O)NCC(=O)N(Cc3c(F)cc(F)cc3F)c3ccccc32)c1 (racemic) | 15 µM | 5 µM | > 50 µM | 33.2 nM | 2.3 | 13.9 nM | -13 mmHg | 7.72 | – | 18 h | 8.36 | – | – | 214 mmHg·h | – |
| CCCCc1ccc(CN2C(=O)CN[C@](c3ccccc3)([C@H](Oc3nc(C)cc(C)n3)C(=O)O)c3ccccc32)cc1 (racemic) | – | – | – | 11.1 nM | – | 3.5 nM | – | – | – | – | 7.84 | – | – | – | – |
| Cc1cc(C)nc(O[C@H](C(=O)O)[C@@]2(c3cccc(-c4ccccc4)c3)NCC(=O)N(Cc3c(F)cc(F)cc3F)c3ccccc32)n1 (racemic) | 28 µM | 7 µM | > 50 µM | 89.8 nM | 1.8 | 7.9 nM | -12 mmHg | 7.07 | – | 24 h | 9.03 | – | – | – | 250 mmHg·h |
| Cc1cc(C)nc(O[C@H](C(=O)O)[C@@]2(c3cccc(-c4ccccc4)c3)NCC(=O)N(Cc3c(Cl)cccc3Cl)c3ccccc32)n1 (racemic) | – | – | – | 25 nM | – | 16.9 nM | -15 mmHg | 7.37 | – | 18 h | 8.98 | 200 mmHg·h | – | – | – |
| Cc1cc(C)nc(O[C@H](C(=O)O)[C@@]2(c3ccccc3)NCC(=O)N(Cc3c(F)ccc(F)c3F)c3ccccc32)n1 (racemic) | – | – | – | 13.2 nM | – | 2.4 nM | – | – | – | – | 8.38 | – | – | – | – |
| COC(c1ccccc1)(c1ccccc1)[C@H](Oc1nc(C)cc(C)n1)C(=O)O (racemic) [AMBRISENTAN] | – | – | – | – | – | 21.7 nM | -17 mmHg | 5.63 | – | 32 h | 7.09 | – | – | 409 mmHg·h | – |
| Cc1cc(C)nc(O[C@H](C(=O)O)[C@@]2(c3ccccc3)NCC(=O)N(Cc3c(F)c(F)c(F)c(F)c3F)c3ccccc32)n1 (racemic) | – | – | – | 28.8 nM | – | 6.8 nM | – | – | – | – | 7.87 | – | – | – | – |
| CCCCc1cccc([C@]2([C@H](Oc3nc(C)cc(C)n3)C(=O)O)NCC(=O)N(Cc3c(F)cccc3Cl)c3ccccc32)c1 (racemic) | – | – | – | 7.1 nM | – | 7.6 nM | -23 mmHg | 7.88 | – | 36 h | 8.72 | 409 mmHg·h | – | – | – |
| CCc1cccc([C@]2([C@H](Oc3nc(C)cc(C)n3)C(=O)O)NCC(=O)N(Cc3ccc(OC)cc3)c3ccccc32)c1 (racemic) | – | – | – | 68 nM | – | 3.1 nM | – | – | – | – | 7.55 | – | – | – | – |
